Source: ChEMBL document CHEMBL3352165 (Eur J Med Chem, 2014)
Active and inactive are the calls of the source. The calls are words filed in the database; no cut-off is given here.

Legend:
[1] = Cytotoxicity against human SKBR3 cells assessed as inhibition of cell growth after 72 hrs by sulforhodamine B assay; format: functional, cell-based; settings: SK-BR-3, 72 h
How it was run: (§1)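 Cells grown in RPMI-1640 with 5% FBS and plated at 5.0×10^4/ml. Next day exposed to 0.5–5000 ng/ml for 3 days. Survival read by sulforhodamine B staining. IC50 taken from growth curves; mean of at least three determinations.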

[2] = test system: BT-474; assay: Cytotoxicity against human BT474 cells assessed as inhibition of cell growth after 72 hrs by sulforhodamine B assay; format: functional, cell-based; settings: BT-474, 72 h; how it was run: as §1
[3] = test system: A-431; assay: Cytotoxicity against human A431 cells assessed as inhibition of cell growth after 72 hrs by sulforhodamine B assay; format: functional, cell-based; settings: A-431, 72 h; how it was run: as §1
[4] = test system: MCF7; assay: Cytotoxicity against human MCF7 cells assessed as inhibition of cell growth after 72 hrs by sulforhodamine B assay; format: functional, cell-based; settings: MCF7, 72 h; how it was run: as §1
[5] = test system: BT-474; assay: Induction of cell cycle arrest in human BT474 cells assessed as accumulation at G1 phase at 0.001 uM incubated for 12 hrs by propidium iodide staining based flow cytometry (reference value: 67%); format: functional
[6] = test system: BT-474; assay: Induction of cell cycle arrest in human BT474 cells assessed as accumulation at G2/M phase at 0.001 uM incubated for 12 hrs by propidium iodide staining based flow cytometry (reference value: 14%); format: functional
[7] = test system: BT-474; assay: Induction of cell cycle arrest in human BT474 cells assessed as accumulation at S phase at 0.001 uM incubated for 12 hrs by propidium iodide staining based flow cytometry (reference value: 19%); format: functional
[8] = test system: BT-474; assay: Induction of apoptosis in human BT474 cells at 0.001 uM incubated for 12 hrs by propidium iodide staining based flow cytometry (reference value: 1%); format: functional
[9] = test system: BT-474; assay: Induction of cell cycle arrest in human BT474 cells assessed as accumulation at G1 phase at 0.01 uM incubated for 12 hrs by propidium iodide staining based flow cytometry (reference value: 67%); format: functional
[10] = test system: BT-474; assay: Induction of cell cycle arrest in human BT474 cells assessed as accumulation at G2/M phase at 0.01 uM incubated for 12 hrs by propidium iodide staining based flow cytometry (reference value: 14%); format: functional
[11] = test system: BT-474; assay: Induction of cell cycle arrest in human BT474 cells assessed as accumulation at S phase at 0.01 uM incubated for 12 hrs by propidium iodide staining based flow cytometry (reference value: 19%); format: functional
[12] = test system: BT-474; assay: Induction of apoptosis in human BT474 cells at 0.01 uM incubated for 12 hrs by propidium iodide staining based flow cytometry (reference value: 1%); format: functional
[13] = test system: BT-474; assay: Induction of cell cycle arrest in human BT474 cells assessed as accumulation at G1 phase at 0.1 uM incubated for 12 hrs by propidium iodide staining based flow cytometry (reference value: 67%); format: functional
[14] = test system: BT-474; assay: Induction of cell cycle arrest in human BT474 cells assessed as accumulation at G2/M phase at 0.1 uM incubated for 12 hrs by propidium iodide staining based flow cytometry (reference value: 14%); format: functional
[15] = test system: BT-474; assay: Induction of cell cycle arrest in human BT474 cells assessed as accumulation at S phase at 0.1 uM incubated for 12 hrs by propidium iodide staining based flow cytometry (reference value: 19%); format: functional
[16] = test system: BT-474; assay: Induction of apoptosis in human BT474 cells at 0.1 uM incubated for 12 hrs by propidium iodide staining based flow cytometry (reference value: 1%); format: functional
[17] = test system: BT-474; assay: Induction of cell cycle arrest in human BT474 cells assessed as accumulation at G1 phase at 1 uM incubated for 12 hrs by propidium iodide staining based flow cytometry (reference value: 67%); format: functional
[18] = test system: BT-474; assay: Induction of cell cycle arrest in human BT474 cells assessed as accumulation at G2/M phase at 1 uM incubated for 12 hrs by propidium iodide staining based flow cytometry (reference value: 14%); format: functional
[19] = test system: BT-474; assay: Induction of cell cycle arrest in human BT474 cells assessed as accumulation at S phase at 1 uM incubated for 12 hrs by propidium iodide staining based flow cytometry (reference value: 19%); format: functional
[20] = test system: BT-474; assay: Induction of apoptosis in human BT474 cells at 1 uM incubated for 12 hrs by propidium iodide staining based flow cytometry (reference value: 1%); format: functional
[21] = test system: BT-474; assay: Induction of cell cycle arrest in human BT474 cells assessed as accumulation at G1 phase at 10 uM incubated for 12 hrs by propidium iodide staining based flow cytometry (reference value: 67%); format: functional
[22] = test system: BT-474; assay: Induction of cell cycle arrest in human BT474 cells assessed as accumulation at G2/M phase at 10 uM incubated for 12 hrs by propidium iodide staining based flow cytometry (reference value: 14%); format: functional
[23] = test system: BT-474; assay: Induction of cell cycle arrest in human BT474 cells assessed as accumulation at S phase at 10 uM incubated for 12 hrs by propidium iodide staining based flow cytometry (reference value: 19%); format: functional
[24] = test system: BT-474; assay: Induction of apoptosis in human BT474 cells at 10 uM incubated for 12 hrs by propidium iodide staining based flow cytometry (reference value: 1%); format: functional
[25] = Antitumor activity against human Calu3 cells xenografted in BALB/cA mouse assessed as tumor growth inhibition at 200 mg/kg, po; format: functional; settings: Calu-3, read-out: TGI
How it was run: (§2)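 Female BALB/cA nude mice, 6–7 weeks old, implanted s.c. on midright side with 2×10^6 Calu-3 cells in 0.2 ml PBS. Grouped at 60–150 mm³ tumour volume (6 per treated group, 12 vehicle). Oral dosing in 0.5% CMC with 0.1% Tween-80. Caliper volume = L×W²×0.5; inhibition = (1 − T/C)×100% on relative tumour volume; weight tracked for 21 d.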

[26] = Antitumor activity against human Calu3 cells xenografted in BALB/cA mouse assessed as tumor growth inhibition at 100 mg/kg, po; format: functional; settings: Calu-3, read-out: TGI; how it was run: as §2
[27] = test system: Mus musculus; assay: Toxicity in human Calu3 cells xenografted BALB/cA mouse assessed as body weight loss at 100 mg/kg, po measured every other day for 21 days; format: organism-based, Calu-3; parameters: dose 100 mg/kg, route oral; settings: in vivo, 504 h
How it was run: (§3)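 Female BALB/cA nude mice, 6–7 weeks old, implanted s.c. on the mid-right flank with 2×10^6 Calu-3 cells in 0.2 ml PBS. At 60–150 mm³ tumour volume, mice randomised into six per treatment group (twelve vehicle controls). Oral dosing in 0.5% CMC aqueous solution with 0.1% Tween-80. Body weight recorded every other day for 21 d.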

[28] = test system: Mus musculus; assay: Toxicity in human Calu3 cells xenografted BALB/cA mouse assessed as body weight loss at 200 mg/kg, po measured every other day for 21 days; format: organism-based, Calu-3; parameters: dose 200 mg/kg, route oral; settings: in vivo, 504 h; how it was run: as §3
[29] = target: T1, Receptor tyrosine-protein kinase erbB-2 (Homo sapiens, UniProt P04626); settings: BT-474, 0.001 to 10 uM
T1 sequence (P04626 whole entry): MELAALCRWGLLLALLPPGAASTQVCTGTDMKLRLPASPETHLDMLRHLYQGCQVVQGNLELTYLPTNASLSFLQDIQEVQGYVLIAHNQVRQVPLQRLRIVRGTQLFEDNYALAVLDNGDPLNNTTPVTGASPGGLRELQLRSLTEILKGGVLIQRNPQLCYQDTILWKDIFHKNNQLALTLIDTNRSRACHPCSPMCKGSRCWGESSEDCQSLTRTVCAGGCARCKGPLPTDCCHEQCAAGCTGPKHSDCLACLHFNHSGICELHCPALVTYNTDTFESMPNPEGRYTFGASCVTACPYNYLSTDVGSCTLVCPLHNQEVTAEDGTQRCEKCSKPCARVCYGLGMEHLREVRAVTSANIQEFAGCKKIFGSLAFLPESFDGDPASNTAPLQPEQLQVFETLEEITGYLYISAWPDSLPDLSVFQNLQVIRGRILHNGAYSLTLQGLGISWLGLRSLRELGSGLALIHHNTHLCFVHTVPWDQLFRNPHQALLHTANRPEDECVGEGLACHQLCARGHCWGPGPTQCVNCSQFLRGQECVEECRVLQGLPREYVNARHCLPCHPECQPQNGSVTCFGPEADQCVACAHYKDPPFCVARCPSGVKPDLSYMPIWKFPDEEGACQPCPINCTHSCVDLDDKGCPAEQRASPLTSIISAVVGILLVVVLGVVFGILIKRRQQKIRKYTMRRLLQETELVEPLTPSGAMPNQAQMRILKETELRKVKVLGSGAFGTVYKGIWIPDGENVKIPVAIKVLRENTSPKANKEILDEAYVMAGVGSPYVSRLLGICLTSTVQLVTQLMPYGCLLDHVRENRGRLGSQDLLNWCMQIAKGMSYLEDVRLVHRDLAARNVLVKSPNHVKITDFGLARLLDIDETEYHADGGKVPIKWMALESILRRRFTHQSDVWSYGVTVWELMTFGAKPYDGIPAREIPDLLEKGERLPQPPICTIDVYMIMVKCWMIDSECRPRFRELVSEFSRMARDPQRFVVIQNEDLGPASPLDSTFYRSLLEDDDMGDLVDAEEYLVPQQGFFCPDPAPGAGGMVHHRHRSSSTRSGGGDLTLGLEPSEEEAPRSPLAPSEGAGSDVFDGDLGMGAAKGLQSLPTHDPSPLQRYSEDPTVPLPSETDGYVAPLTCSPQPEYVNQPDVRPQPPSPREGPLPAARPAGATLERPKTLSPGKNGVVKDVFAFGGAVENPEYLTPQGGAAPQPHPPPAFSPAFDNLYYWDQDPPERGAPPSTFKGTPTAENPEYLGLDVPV

[30] = target: T1, Receptor tyrosine-protein kinase erbB-2; settings: BT-474, 0.001 to 10 uM; remark: listed apart in the source
[31] = target: T1, Receptor tyrosine-protein kinase erbB-2; settings: BT-474, 0.001 to 10 uM; remark: listed apart in the source
[32] = cells; settings: Homo sapiens, Calu-3, 72 h
[33] = test system: MDA-MB-453; assay: cells; settings: Homo sapiens, MDA-MB-453, 72 h
[34] = cells; settings: Homo sapiens, SK-OV-3, 72 h
[35] = test system: MDA-MB-231; assay: cells; settings: Homo sapiens, MDA-MB-231, 72 h
[36] = test system: NCI-H460; assay: cells; settings: Homo sapiens, NCI-H460, 72 h
[37] = test system: MRC5; assay: cells; settings: Homo sapiens, MRC5, 72 h
[38] = target: Vascular endothelial growth factor receptor 2 (Homo sapiens, UniProt P35968); assay: Inhibition of KDR phosphorylation (unknown origin) expressed in human HUVEC at 0.001 to 1 uM incubated for 2 hrs by Western blot method
Vascular endothelial growth factor receptor 2, sequence (P35968 whole entry): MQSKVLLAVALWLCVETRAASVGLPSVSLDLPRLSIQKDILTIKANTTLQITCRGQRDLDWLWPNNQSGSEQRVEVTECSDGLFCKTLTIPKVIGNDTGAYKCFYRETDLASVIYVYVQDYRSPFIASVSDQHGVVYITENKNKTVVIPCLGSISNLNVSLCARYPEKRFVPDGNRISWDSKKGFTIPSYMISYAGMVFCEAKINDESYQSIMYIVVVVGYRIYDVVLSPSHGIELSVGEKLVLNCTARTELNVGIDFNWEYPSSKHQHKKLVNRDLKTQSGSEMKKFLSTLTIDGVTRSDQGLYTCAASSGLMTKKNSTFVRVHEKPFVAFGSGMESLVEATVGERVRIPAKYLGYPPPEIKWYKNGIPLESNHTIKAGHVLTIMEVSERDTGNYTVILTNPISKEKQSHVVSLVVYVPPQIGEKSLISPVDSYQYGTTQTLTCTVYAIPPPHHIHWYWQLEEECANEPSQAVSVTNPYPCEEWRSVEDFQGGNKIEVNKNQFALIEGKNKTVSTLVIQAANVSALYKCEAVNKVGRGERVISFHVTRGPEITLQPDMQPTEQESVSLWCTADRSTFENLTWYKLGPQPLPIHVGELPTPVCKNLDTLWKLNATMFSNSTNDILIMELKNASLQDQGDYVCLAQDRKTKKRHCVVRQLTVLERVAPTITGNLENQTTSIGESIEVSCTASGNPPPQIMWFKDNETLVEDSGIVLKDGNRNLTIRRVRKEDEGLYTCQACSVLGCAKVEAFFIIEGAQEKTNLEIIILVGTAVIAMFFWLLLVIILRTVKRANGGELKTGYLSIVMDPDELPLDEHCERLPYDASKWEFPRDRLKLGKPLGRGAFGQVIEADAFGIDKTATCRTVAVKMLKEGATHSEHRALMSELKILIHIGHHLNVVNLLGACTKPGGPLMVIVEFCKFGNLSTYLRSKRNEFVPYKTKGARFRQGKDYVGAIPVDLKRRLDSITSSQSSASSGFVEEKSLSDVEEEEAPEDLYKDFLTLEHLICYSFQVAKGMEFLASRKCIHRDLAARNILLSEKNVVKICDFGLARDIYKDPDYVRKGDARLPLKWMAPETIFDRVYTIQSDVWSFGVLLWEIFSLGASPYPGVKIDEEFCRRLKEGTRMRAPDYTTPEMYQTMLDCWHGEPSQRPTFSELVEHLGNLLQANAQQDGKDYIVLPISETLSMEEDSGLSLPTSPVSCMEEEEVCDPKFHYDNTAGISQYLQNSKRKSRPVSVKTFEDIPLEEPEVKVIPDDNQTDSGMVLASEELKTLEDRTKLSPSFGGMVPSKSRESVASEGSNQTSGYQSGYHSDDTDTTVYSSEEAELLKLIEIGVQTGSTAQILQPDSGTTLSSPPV

[39] = target: Mast/stem cell growth factor receptor Kit (Homo sapiens, UniProt P10721); assay: Inhibition of c-KIT phosphorylation (unknown origin) expressed in human NCI-H526 cells at 0.001 to 1 uM incubated for 2 hrs by Western blot method
Mast/stem cell growth factor receptor Kit, sequence (P10721 whole entry): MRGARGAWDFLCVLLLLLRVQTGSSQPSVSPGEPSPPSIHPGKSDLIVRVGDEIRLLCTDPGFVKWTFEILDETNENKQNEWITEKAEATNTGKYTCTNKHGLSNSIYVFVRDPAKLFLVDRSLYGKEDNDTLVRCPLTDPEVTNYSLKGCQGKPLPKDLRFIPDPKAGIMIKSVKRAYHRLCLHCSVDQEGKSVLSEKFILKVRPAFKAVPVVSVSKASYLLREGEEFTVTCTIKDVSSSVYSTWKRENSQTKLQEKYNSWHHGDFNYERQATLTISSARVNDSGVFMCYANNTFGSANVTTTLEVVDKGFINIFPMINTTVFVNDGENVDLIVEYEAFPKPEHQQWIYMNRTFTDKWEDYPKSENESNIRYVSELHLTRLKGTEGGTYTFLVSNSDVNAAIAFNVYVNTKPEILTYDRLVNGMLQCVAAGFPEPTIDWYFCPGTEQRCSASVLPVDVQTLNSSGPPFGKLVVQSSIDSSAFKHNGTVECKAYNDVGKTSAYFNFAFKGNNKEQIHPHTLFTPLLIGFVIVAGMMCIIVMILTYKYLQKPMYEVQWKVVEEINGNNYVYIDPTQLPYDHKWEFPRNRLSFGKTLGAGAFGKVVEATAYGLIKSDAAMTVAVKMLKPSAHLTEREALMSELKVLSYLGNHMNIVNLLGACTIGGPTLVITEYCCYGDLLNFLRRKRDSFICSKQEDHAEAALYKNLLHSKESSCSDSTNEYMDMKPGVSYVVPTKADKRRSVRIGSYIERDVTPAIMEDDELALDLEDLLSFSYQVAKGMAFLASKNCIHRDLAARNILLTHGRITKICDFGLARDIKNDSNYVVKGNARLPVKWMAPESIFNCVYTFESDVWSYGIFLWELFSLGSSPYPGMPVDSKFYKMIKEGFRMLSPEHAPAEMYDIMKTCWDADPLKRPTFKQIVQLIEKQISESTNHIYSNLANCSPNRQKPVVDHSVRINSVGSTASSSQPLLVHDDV

[40] = target: Platelet-derived growth factor receptor beta (Homo sapiens, UniProt P09619); assay: Inhibition of PDGFRbeta phosphorylation (unknown origin) expressed in human U87MG cells at 0.001 to 1 uM incubated for 2 hrs by Western blot method; settings: U-87MG ATCC
Platelet-derived growth factor receptor beta, sequence (P09619 whole entry): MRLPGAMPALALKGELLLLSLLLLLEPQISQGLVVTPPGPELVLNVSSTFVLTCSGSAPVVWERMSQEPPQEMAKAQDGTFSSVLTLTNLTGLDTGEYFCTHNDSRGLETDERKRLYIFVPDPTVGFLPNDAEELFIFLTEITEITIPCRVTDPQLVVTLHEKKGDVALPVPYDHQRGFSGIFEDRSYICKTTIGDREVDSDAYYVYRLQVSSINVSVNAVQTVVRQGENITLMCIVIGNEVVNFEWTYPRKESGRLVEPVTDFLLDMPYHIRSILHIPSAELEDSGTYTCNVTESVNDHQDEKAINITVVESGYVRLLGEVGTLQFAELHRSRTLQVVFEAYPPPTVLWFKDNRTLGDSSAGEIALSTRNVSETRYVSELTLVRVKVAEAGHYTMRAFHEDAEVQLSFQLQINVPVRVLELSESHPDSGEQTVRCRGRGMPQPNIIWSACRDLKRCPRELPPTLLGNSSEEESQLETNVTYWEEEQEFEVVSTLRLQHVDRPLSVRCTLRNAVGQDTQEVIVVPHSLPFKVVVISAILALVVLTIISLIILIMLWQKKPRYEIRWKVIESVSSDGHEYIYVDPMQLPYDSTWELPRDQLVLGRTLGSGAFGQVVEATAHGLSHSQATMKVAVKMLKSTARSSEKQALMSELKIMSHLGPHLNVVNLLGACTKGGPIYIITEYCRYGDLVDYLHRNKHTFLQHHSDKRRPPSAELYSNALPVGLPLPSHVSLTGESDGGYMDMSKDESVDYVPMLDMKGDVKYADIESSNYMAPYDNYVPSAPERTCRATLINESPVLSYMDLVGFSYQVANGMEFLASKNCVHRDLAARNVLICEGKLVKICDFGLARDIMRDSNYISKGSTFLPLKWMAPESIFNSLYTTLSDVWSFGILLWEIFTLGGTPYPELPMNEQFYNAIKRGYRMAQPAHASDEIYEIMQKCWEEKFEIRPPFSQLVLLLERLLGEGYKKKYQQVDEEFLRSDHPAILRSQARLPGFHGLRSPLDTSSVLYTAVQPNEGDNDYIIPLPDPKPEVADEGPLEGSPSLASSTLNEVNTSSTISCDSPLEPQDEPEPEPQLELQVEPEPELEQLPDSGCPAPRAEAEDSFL

CS(=O)(=O)CCNCc1ccc(-c2ccc3ncnc(Nc4ccc(OCc5cccc(F)c5)c(Cl)c4)c3c2)o1 [LAPATINIB]
IC50 [1]: 30.1 nM | IC50 [2]: 63.9 nM | IC50 [3]: 643 nM | IC50 [4]: 8470 nM | Activity [5]: 71% | Activity [6]: 14% | Activity [7]: 15% | Activity [8]: 1% | Activity [9]: 82% | Activity [10]: 11% | Activity [11]: 7% | Activity [12]: 1% | Activity [13]: 84% | Activity [14]: 10% | Activity [15]: 6% | Activity [16]: 4% | Activity [17]: 84% | Activity [18]: 10% | Activity [19]: 6% | Activity [20]: 6% | Activity [21]: 81% | Activity [22]: 11% | Activity [23]: 8% | Activity [24]: 13% | inhibition in vivo at 200 mg/kg [25]: 70% | inhibition in vivo at 100 mg/kg [26]: 56% | Activity [27]: Non-toxic | Activity [28]: Non-toxic | inhibition [29]: Active | inhibition [30]: Active | inhibition [31]: Active | IC50 [32]: 230 nM | IC50 [33]: 190 nM | IC50 [34]: 590 nM | IC50 [35]: > 100000 nM | IC50 [36]: > 100000 nM | IC50 [37]: > 100000 nM | inhibition [38]: inactive | inhibition [39]: inactive | inhibition [40]: inactive
